Shown is part of a subset that was picked to be rich in hits.
HCT116 PTEN-null = growth suppressors of cells with PTEN tumor suppressor deletion | HCT116 PTEN-null viability, CellTiter-Glo, 60 h; active compounds read low | viability, % at 10 µM | 1.2% of 140,000 active | AID 827;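 active means viability at or below a set limit, 4 SD under the median of all tested compounds, cut at about 3.7% in these data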;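 further: PTEN knockout HCT116 line with beta catenin targeted HCT116 as companion control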
PTK2B oligo ant = Pyk2 (human) oligomerization antagonism; Q14289; Q293 cells, Pyk2 FERM NanoBiT luminescence; active compounds read low; z-score (the deposit names both 25 µM and 10 µM); 0.83% of 99,000 active;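 active means Z-score of -3 or lower, scaled per plate to the spread of control and sample wells; inactive means z-score above -3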;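 further: negative z-score means lost luminescence so less FERM oligomerization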
Target sequence (Q14289 whole entry, looked up): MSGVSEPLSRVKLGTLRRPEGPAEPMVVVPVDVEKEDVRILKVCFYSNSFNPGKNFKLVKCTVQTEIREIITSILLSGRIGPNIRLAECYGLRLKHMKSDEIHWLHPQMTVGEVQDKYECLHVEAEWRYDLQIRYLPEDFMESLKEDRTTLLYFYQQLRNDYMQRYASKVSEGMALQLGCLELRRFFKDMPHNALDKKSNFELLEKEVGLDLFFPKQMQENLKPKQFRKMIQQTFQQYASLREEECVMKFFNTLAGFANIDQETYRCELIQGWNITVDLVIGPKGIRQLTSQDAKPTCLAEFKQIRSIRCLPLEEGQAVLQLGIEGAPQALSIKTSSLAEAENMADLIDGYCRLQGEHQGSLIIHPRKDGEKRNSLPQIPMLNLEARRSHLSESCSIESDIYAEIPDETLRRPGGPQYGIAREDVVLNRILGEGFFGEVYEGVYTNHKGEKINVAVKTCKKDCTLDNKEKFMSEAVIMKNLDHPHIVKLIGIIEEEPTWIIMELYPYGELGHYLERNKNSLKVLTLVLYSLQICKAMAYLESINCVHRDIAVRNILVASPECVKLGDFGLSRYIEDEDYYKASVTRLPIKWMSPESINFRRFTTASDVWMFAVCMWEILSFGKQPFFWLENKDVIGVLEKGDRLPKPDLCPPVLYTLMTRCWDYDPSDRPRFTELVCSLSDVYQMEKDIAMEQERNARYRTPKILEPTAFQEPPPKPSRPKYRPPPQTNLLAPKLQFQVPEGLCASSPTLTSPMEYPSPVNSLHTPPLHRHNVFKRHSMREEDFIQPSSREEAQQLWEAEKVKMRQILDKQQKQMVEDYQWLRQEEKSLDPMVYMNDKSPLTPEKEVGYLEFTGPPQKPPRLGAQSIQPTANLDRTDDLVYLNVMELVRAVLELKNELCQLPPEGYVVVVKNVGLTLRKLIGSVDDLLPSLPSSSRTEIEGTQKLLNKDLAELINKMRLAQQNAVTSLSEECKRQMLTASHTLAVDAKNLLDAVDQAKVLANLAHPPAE
Fibroblast inh = blocks proliferation of human lung fibroblasts; LL 47 human lung fibroblast viability, ATP luminescence; active compounds read low; viability, % at 10 µM; 1.1% of 85,000 active; AID 719;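 active means viability at or below 50% in the single dose screen; inactive means viability above 50%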;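 further: compound exposure lasted 72 h before the ATP readout; 100% = median luminescence of untreated cell-only wells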
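Material: Human LL 47 lung fibroblast cells | Input: 1,150 cells/well | Buffer or medium: IMEM plus 15% FBS | Compound dosing: 0.1% DMSO in all compound wells | Times: Overnight cell rest, 72 h compound treatment at 37 °C | Signal: CellTiter-Glo luminescence measuring cellular ATP | Measure: % viability versus median cells-only luminescence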
H69AR growth 86K = growth inhibitors of human H69AR lung tumor cells | H69AR lung tumor viability, ATP luminescence, 72 h; active compounds read low | viability, % at 10 µM | 6% of 85,000 active;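 active means viability at or below 40%; inactive means viability above 40%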;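 further: multidrug resistant small cell line overexpressing MRP-1 efflux transporter; 100% = mean luminescence of untreated control wells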
HUVEC inhibit = human endothelial cell proliferation inhibition. AID 648. HUVEC proliferation, CellTiter-Glo luminescence, 72 h; active compounds read low. viability, % at 10 µM (by protocol). 1.1% of 86,000 active;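 active means viability at or below 30%; inactive means viability above 30%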;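 further: 100% = median luminescence of DMSO-only cell control wells on each plate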
HCT116 bCat-KO = beta-catenin-lacking colon tumor cell growth suppression; HCT116 beta-catenin knockout viability, CellTiter-Glo, 60 h; active compounds read low; viability, % at 10 µM; 1.5% of 140,000 active;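 active means viability at or under a set limit, the compound median less 4 SD, cut at about 6% in these data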;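 further: 0% = Hyamine 1622 control at 20 µM and 100% = untreated cell control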
* hit, by the source's call; nt = not tested or not shown.

SMILES | HCT116 PTEN-null | PTK2B oligo ant | Fibroblast inh | H69AR growth 86K | HUVEC inhibit | HCT116 bCat-KO
N#C/C(=C(/O)COC(=O)c1ccc(Cl)c(S(=O)(=O)N2CCOCC2)c1)c1nc2ccccc2[nH]1 | 15 | nt | nt | nt | nt | 20
Cc1cc(C)c(C)c(C(=O)CSc2nnc(C)c(=O)[nH]2)c1C | 103 | nt | nt | nt | nt | 106
CCOC(=O)c1ccc(NC(=O)CSc2nnc(-c3cccs3)n2CC)cc1 | 110 | -1.2 | 92 | 91 | 75 | 97
O=C(CN(C(=O)CSc1nc2ccccc2o1)c1ccccc1F)NC1CCCCC1 | 83 | nt | nt | nt | nt | 84
COc1ccc(/C=C/C(=O)NCCn2c(C)cc3ccccc32)cc1OC | 68 | nt | nt | nt | nt | 71
N#CC1=C(N)Oc2c(ccc3cccnc23)C1c1cccnc1 (configuration not stated) | 4 | -0.06 | nt | nt | nt | 4.5*
CCCc1ccc(-c2cc(C(=O)N/N=C/c3ccc([N+](=O)[O-])o3)c3ccccc3n2)cc1 | 13 | 0.02 | nt | nt | nt | 19
Cc1ccc(N(C(=O)Cn2nnc(-c3cccs3)n2)C(C(=O)NC2CCCC2)c2ccncc2)cc1 (configuration not stated) | 99 | -0.02 | nt | nt | nt | 83
Nc1cccc2nc3ccccc3cc12 | 3.2* | nt | 19* | 9.2* | 4.2* | 4.0*
CC(=O)Nc1cccc(C(=O)/C=C/c2ccc(/C=C/C(=O)c3cccc(NC(C)=O)c3)cc2)c1 | 1.8* | nt | nt | nt | nt | 4.2*
Cc1ccc(C)c(S(=O)(=O)Nc2ccc3scnc3c2)c1 | 31 | -1.4 | nt | 17* | 63 | 30
COCCOC(=O)c1c(C)oc2ccc(OCc3cc(C(=O)OC)oc3C)cc12 | 34 | -0.37 | 95 | 61 | 63 | 24
Cc1cc2ncn(C(=O)N3CCC(C)CC3)c2cc1C | 0.7* | 0.64 | 104 | 81 | 107 | 0.6*
CCCc1ccc(Oc2cc(N3CCOCC3)nc(-c3ccccc3)n2)cc1 | nt | 0.12 | nt | nt | nt | nt
O=C1CCCCCN1Sc1ccccc1 | 10 | 0.37 | 79 | 3.0* | 69 | 22
O=C(NN=C1CCN(Cc2ccccc2)CC1)C(O)c1ccccc1 (configuration not stated) | 89 | nt | nt | nt | nt | 99
Cc1ccc(S(=O)(=O)N/N=c2\oc3ccccc3cc2C(=O)Nc2cccc(C)c2)cc1 | 100 | nt | nt | nt | nt | 103
Cc1cc(NC(=O)c2cc3nc4c(c(C(F)(F)F)n3n2)CCc2ccccc2-4)no1 | nt | nt | 103 | 29* | 102 | nt
Cc1ccc2c(c1)NC(=O)C(CC(=O)NCCCN1CCN(c3cc(Cl)ccc3C)CC1)O2 (configuration not stated) | 7 | nt | 67 | 49 | 2.9* | 5.8*
COc1ccc(C2C=C(c3ccc(C)c(C)c3)Nc3ncnn32)c(OC)c1OC (configuration not stated) | 39 | nt | 62 | 25* | 62 | 40
Oc1oc(-c2ccccc2)nc1/C=N/c1nccs1 | 90 | nt | nt | nt | nt | 91
Cc1nn2c(N3CCN(C(=O)c4ccco4)CC3)cc(C(C)(C)C)nc2c1-c1ccccc1 | 7 | nt | 87 | 100 | 73 | 3.8*
Cc1cc(=O)[nH]c2c1cnn2Cc1ccccc1 | 90 | -0.03 | 100 | 101 | 102 | 87
COc1ccc(N2C(=O)NC3CC2(C)Oc2ccc(Br)cc23)cc1OC (configuration not stated) | 88 | -0.46 | 83 | 38* | 91 | 90
O=C(Nc1c(Cl)cc(Cl)cc1C(=O)NCCN1CCOCC1)c1ccc(Cl)cc1Cl | 91 | -0.31 | 99 | 64 | 87 | 94
SMILES | HCT116 PTEN-null | PTK2B oligo ant | Fibroblast inh | H69AR growth 86K | HUVEC inhibit | HCT116 bCat-KO
CN(C)CCNC(=O)/C(=C/c1ccc(-c2cccc([N+](=O)[O-])c2)o1)NC(=O)c1ccccc1 | 29 | nt | nt | nt | nt | 39
c1ccc(CNc2nc3ccccc3[nH]2)cc1 | 73 | -0.08 | 96 | 78 | 86 | 78
O=C(CCNC(=O)c1ccccc1Cl)Nc1nc(-c2ccccc2Cl)cs1 | 77 | nt | nt | nt | nt | 86
Brc1ccc(C2C3=C(Nc4ncnn42)c2ccccc2OC3c2ccncc2)cc1 (configuration not stated) | 61 | -3.8* | 77 | 40 | 72 | 69
Cc1sc2nc(SCc3ccccc3)n(Cc3ccco3)c(=O)c2c1C | 75 | -0.74 | 94 | 96 | 94 | 84
Cc1nn(-c2ccccc2)c(Cl)c1C1C(C#N)=C(N)Oc2c1c(C)nn2-c1ccccc1 (configuration not stated) | 94 | 0.32 | 99 | 5.1* | 75 | 87
O=C(COc1ccc(Cl)cc1Cl)Nc1c(-c2cccs2)nc2ccccn12 | 81 | nt | nt | nt | nt | 89
CC(=O)n1cc(-c2ccncc2)c2ccccc21 | 72 | nt | 86 | 68 | 25* | 86
Cc1ccc(S(=O)(=O)/N=C2\C(=O)c3ccccc3C([O-])=C2n2cc[n+](CCC(C)C)c2)cc1 | 6 | 0.51 | 44* | 42 | 4.4* | 3.7*
Cc1c(C(=O)Nc2cnccn2)oc2ccccc12 | 42 | 0.11 | 83 | 38* | 80 | 46
Cn1c2c(c(=O)n(C)c1=O)C(C(F)(F)F)(C(F)(F)F)N=C(c1ccc(Cl)cc1)N2 | 4 | -3.3* | nt | nt | nt | 3.0*
COc1cc(C2C(C#N)=C(N)Oc3cc(O)ccc32)cc(OC)c1OC (configuration not stated) | 17 | -0.16 | 47* | 27* | 54 | 18
O=C(Cn1cnc2ccccc21)N/N=C/c1ccccc1[N+](=O)[O-] | 109 | 0.94 | nt | nt | nt | 106
COc1ccc(C(=O)C(CCCCC(CN(C)C)C(=O)c2ccc(OC)cc2)CN(C)C)cc1 (configuration not stated) | 18 | 0.32 | nt | nt | nt | 18
Cc1cc(NC(=O)c2cccc(S(=O)(=O)N3CCCCCC3)c2)n(-c2ccccn2)n1 | 84 | -0.19 | 88 | 66 | 88 | 72
Cc1ccc(N=C2C(=S)N(c3ccc(C)cc3)C(=N)N2/N=C/c2ccc(Cl)cc2)cc1 | 90 | 0.17 | 85 | 2.7* | 75 | 87
c1cc2c(cc1C1=Nn3c(nnc3C3CCCCC3)SC1)OCO2 | 38 | -1.6 | 84 | 29* | 75 | 48
CCN1CCN(c2ncnc3c2oc2nc(C(C)C)c4c(c23)CCC4)CC1 | nt | nt | 98 | 64 | 88 | nt
COC(=O)/C(=C\Nc1ccc(Cl)cc1Cl)NC(=O)c1ccc(Cl)cc1Cl | 63 | -0.69 | 89 | 21* | 27* | 65
N=c1n(CCO)c2ccccc2n1CCOc1ccc(Cl)cc1Cl | 1.6* | nt | 58 | 20* | 2.1* | 1.7*
CC(C)(C)NC(=O)COC(=O)/C=C/c1ccccc1[N+](=O)[O-] | 106 | -0.32 | nt | nt | nt | 100
C/C(=N\NC(N)=S)C1(C)CCCCC1 | 86 | nt | nt | nt | nt | 85
c1ccc(-c2csc(Nc3cccnc3)n2)nc1 | 100 | 0.03 | 102 | 67 | 107 | 105
N#CC1=C2SCN(Cc3ccco3)CN2C(=O)CC1c1cccc2ccccc12 (configuration not stated) | 88 | -1.8 | 104 | 95 | 69 | 101
